Experimental data: ChEMBL document CHEMBL4219253, “Positive Modulators of the N-Methyl-d-aspartate Receptor: Structure-Activity Relationship Study of Steroidal 3-Hemiesters” (J Med Chem, 2018)

Legend:
[1] = biological target: Glutamate NMDA receptor; Grin1/Grin2b (Rattus norvegicus, UniProt P35439+Q00960); experiment: Positive allosteric modulation of recombinant rat GluN1alpha/GluN2B receptor expressed in HEK293 cells assessed as potentiation of glutamate-induced current response at holding potential -60mV by whole cell voltage clamp method; assay type: cell-based
In short: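 HEK293 cells transfected with GluN1-1a, GluN2A, 2B, 2C or 2D and GFP cDNA. Whole-cell voltage clamp at -60 mV, 21–25 °C, series resistance <10 MΩ compensated 80–90%. Compound co-applied with 1 µM glutamate by fast multibarrel perfusion. DMSO 1% in all solutions. At least four cells per point.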

[2] = biological target: T1, Glutamate NMDA receptor; Grin1/Grin2b (Rattus norvegicus) (UniProt P35439+Q00960); experiment: Positive allosteric modulation of recombinant rat GluN1alpha/GluN2B receptor expressed in HEK293 cells assessed as potentiation of glutamate-induced current response at 1 to 30 uM at holding potential -60mV by whole cell voltage clamp method relative to control; assay type: cell-based
In short: (§1)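 HEK293 cells transfected with GluN1-1a, GluN2A, 2B, 2C or 2D and GFP cDNA. Whole-cell voltage clamp at -60 mV, 21–25 °C, series resistance <10 MΩ compensated 80–90%. Compound co-applied with 1 µM glutamate by fast multibarrel perfusion. DMSO 1% in all solutions. […] At least four cells per point.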

[3] = biological target: Ionotropic glutamate receptor NMDA 1/2D (Rattus norvegicus, UniProt P35439+Q62645); experiment: Positive allosteric modulation of recombinant rat GluN1alpha/GluN2D receptor expressed in HEK293 cells assessed as potentiation of glutamate-induced current response at holding potential -60mV by whole cell voltage clamp method; assay type: cell-based; in short: as §1
[4] = biological target: Glutamate NMDA receptor; Grin1/Grin2c (Rattus norvegicus, UniProt P35439+Q00961); experiment: Positive allosteric modulation of recombinant rat GluN1alpha/GluN2C receptor expressed in HEK293 cells assessed as potentiation of glutamate-induced current response at holding potential -60mV by whole cell voltage clamp method; assay type: cell-based; in short: as §1
[5] = biological target: T2, Ionotropic glutamate receptor NMDA 1/2D (Rattus norvegicus) (UniProt P35439+Q62645); experiment: Positive allosteric modulation of recombinant rat GluN1alpha/GluN2D receptor expressed in HEK293 cells assessed as potentiation of glutamate-induced current response at 30 uM at holding potential -60mV by whole cell voltage clamp method relative to control; assay type: cell-based; in short: as §1
[6] = biological target: Glutamate NMDA receptor; Grin1/Grin2a (Rattus norvegicus, UniProt P35439+Q00959); experiment: Positive allosteric modulation of recombinant rat GluN1alpha/GluN2A receptor expressed in HEK293 cells assessed as potentiation of glutamate-induced current response at holding potential -60mV by whole cell voltage clamp method; assay type: cell-based; in short: as §1
[7] = biological target: T3, Glutamate NMDA receptor; Grin1/Grin2c (Rattus norvegicus) (UniProt P35439+Q00961); experiment: Positive allosteric modulation of recombinant rat GluN1alpha/GluN2C receptor expressed in HEK293 cells assessed as potentiation of glutamate-induced current response at 1 to 30 uM at holding potential -60mV by whole cell voltage clamp method relative to control; assay type: cell-based; in short: as §1
[8] = biological target: T1, Glutamate NMDA receptor; Grin1/Grin2b (Rattus norvegicus); experiment: Positive allosteric modulation of recombinant rat GluN1alpha/GluN2B receptor expressed in HEK293 cells assessed as potentiation of glutamate-induced current response at 30 uM at holding potential -60mV cotreated with 1 mM glutamate by whole cell voltage clamp method relative to control; assay type: cell-based
In short: (§2)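 HEK293 cells expressing GluN1-1a/GluN2B, whole-cell voltage clamp at -60 mV, 21–25 °C. Compound at 30 µM was given in one of three ways: co-applied with 1 µM glutamate, co-applied with 1 mM glutamate, or pre-applied before 1 mM glutamate. Delivery by fast perfusion, DMSO 1% throughout. Potentiation relative to the control glutamate response.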

[9] = biological target: T1, Glutamate NMDA receptor; Grin1/Grin2b (Rattus norvegicus); experiment: Positive allosteric modulation of recombinant rat GluN1alpha/GluN2B receptor expressed in HEK293 cells assessed as potentiation of glutamate-induced current response at 30 uM at holding potential -60mV by whole cell voltage clamp method relative to control; assay type: cell-based; in short: as §1
[10] = biological target: Glutamate NMDA receptor (Rattus norvegicus) (UniProt P35439+Q00959+Q00960+Q00961+Q62645+Q8VHN2+Q9R1M7); experiment: Positive allosteric modulation of NMDAR in rat hippocampal neuron assessed as potentiation of NMDA-induced current response at 30 uM by whole cell voltage clamp method relative to control
In short: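 Native NMDARs in cultured hippocampal neurons, whole-cell voltage clamp at -60 mV, 21–25 °C. Bath also held 10 µM CNQX, 10 µM bicuculline, 0.5 µM TTX. Compound co-applied with 1 µM glutamate by fast perfusion (~10 ms exchange). DMSO 1% throughout. Potentiation relative to control glutamate response.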

[11] = biological target: T1, Glutamate NMDA receptor; Grin1/Grin2b (Rattus norvegicus); experiment: Positive allosteric modulation of recombinant rat GluN1alpha/GluN2B receptor expressed in HEK293 cells assessed as potentiation of glutamate-induced current response at 30 uM at holding potential -60mV pretreated with cells followed by 1 mM glutamate addition by whole cell voltage clamp method relative to control; assay type: cell-based; in short: as §2
[12] = biological target: T1, Glutamate NMDA receptor; Grin1/Grin2b (Rattus norvegicus); experiment: Positive allosteric modulation of recombinant rat GluN1alpha/GluN2B receptor expressed in HEK293 cells assessed as potentiation of glutamate-induced current response at 1 to 100 uM at holding potential -60mV by whole cell voltage clamp method relative to control; assay type: cell-based
In short: (§3)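 HEK293 cells transfected with GluN1-1a, the GluN2 subunit and GFP. Whole-cell voltage clamp at -60 mV, series resistance <10 MΩ, 80-90% compensation, room temperature (21–25 °C). Compound is co-applied with 1 µM glutamate by multibarrel fast perfusion (exchange ~10 ms). DMSO is held at 1% in all test and control solutions. Readout is % potentiation of the glutamate-evoked current.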

[13] = biological target: T4, Glutamate NMDA receptor; Grin1/Grin2a (Rattus norvegicus) (UniProt P35439+Q00959); experiment: Positive allosteric modulation of recombinant rat GluN1alpha/GluN2A receptor expressed in HEK293 cells assessed as potentiation of glutamate-induced current response at 30 uM at holding potential -60mV by whole cell voltage clamp method relative to control; assay type: cell-based; in short: as §1
Rattus norvegicus [14] = organism: Rattus norvegicus; experiment: Positive allosteric modulation of GABAR in rat hippocampal neuron assessed as potentiation of GABA-induced current response at 30 uM in presence of cyclothiazide by whole cell voltage clamp method relative to control
[15] = biological target: T1, Glutamate NMDA receptor; Grin1/Grin2b (Rattus norvegicus); experiment: Positive allosteric modulation of recombinant rat GluN1alpha/GluN2B receptor expressed in HEK293 cells assessed as potentiation of glutamate-induced current response at 100 uM at holding potential -60mV by whole cell voltage clamp method relative to control; assay type: cell-based; in short: as §3
[16] = biological target: T4, Glutamate NMDA receptor; Grin1/Grin2a (Rattus norvegicus); experiment: Positive allosteric modulation of recombinant rat GluN1alpha/GluN2A receptor expressed in HEK293 cells assessed as potentiation of glutamate-induced current response at 1 to 30 uM at holding potential -60mV by whole cell voltage clamp method relative to control; assay type: cell-based; in short: as §1
Rattus norvegicus [17] = organism: Rattus norvegicus; experiment: Positive allosteric modulation of AMPAR in rat hippocampal neuron assessed as potentiation of AMPA-induced current response at 30 uM in presence of cyclothiazide by whole cell voltage clamp method relative to control
In short: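 Cultured hippocampal neurons, whole-cell voltage clamp at -60 mV, room temperature (21–25 °C). AMPAR current evoked by 5 µM AMPA; bath also held 10 µM cyclothiazide, 50 µM D-AP5, 10 µM bicuculline, 0.5 µM TTX. Compound co-applied by fast multibarrel perfusion. DMSO 1% in all test and control solutions. Effect expressed relative to control response.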

[18] = biological target: T2, Ionotropic glutamate receptor NMDA 1/2D (Rattus norvegicus); experiment: Positive allosteric modulation of recombinant rat GluN1alpha/GluN2D receptor expressed in HEK293 cells assessed as potentiation of glutamate-induced current response at 1 to 30 uM at holding potential -60mV by whole cell voltage clamp method relative to control; assay type: cell-based; in short: as §1
[19] = biological target: T1, Glutamate NMDA receptor; Grin1/Grin2b (Rattus norvegicus); experiment: Positive allosteric modulation of recombinant rat GluN1alpha/GluN2B receptor expressed in HEK293 cells assessed as potentiation of glutamate-induced current response at 30 uM at holding potential -60mV cotreated with 1 uM glutamate by whole cell voltage clamp method relative to control; assay type: cell-based; in short: as §2
[20] = biological target: T3, Glutamate NMDA receptor; Grin1/Grin2c (Rattus norvegicus); experiment: Positive allosteric modulation of recombinant rat GluN1alpha/GluN2C receptor expressed in HEK293 cells assessed as potentiation of glutamate-induced current response at 30 uM at holding potential -60mV by whole cell voltage clamp method relative to control; assay type: cell-based; in short: as §1

SMILES: CC(=O)[C@H]1CC[C@H]2[C@@H]3CC=C4C[C@@H](OC(=O)CCCCC(=O)O)CC[C@]4(C)[C@H]3CC[C@]12C
- EC50 [1]: 8.5 to 9.1 µM
- Emax [2]: 157%
- EC50 [3]: 13 µM
- EC50 [4]: 10.4 µM
- Activity [5]: 88%
- EC50 [6]: 8.9 µM
- Emax [7]: 145%
- Activity [8]: 75%
- Activity [9]: 137%
- Activity [10]: 138%
- Activity [11]: 134%
- Emax [12]: 151%
- Activity [13]: 192%
- Activity (Rattus norvegicus [14]): -90%
- Activity [15]: 614%
- Emax [16]: 203%
- Activity (Rattus norvegicus [17]): -7%
- Emax [18]: 115%
- Activity [19]: 136%
- Activity [20]: 118%
